From publication PMC4377730 (Theranostics, 2015) come the findings set out here.

The series is described as follows: [18F]FDG-PET in patients. The class given is in vivo, human. The essentials:
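Patients fasted 6 h, and blood glucose was checked just before injection to be below 150 mg/dL. They received 300-500 MBq [18F]FDG, with PET/CT started 90 min p.i. at 2 min per bed position. A low-dose CT (120 […], 20 mAs) in shallow inspiration provided attenuation correction. Emission data were corrected for randoms, dead time, scatter and attenuation. Read-outs were SUVmean/SUVmax.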

[1] abbreviates: NSCLC lesion, patient with T-cell lymphoma and NSCLC.
Where [2] appears, read: bone marrow (BM), patient with multiple myeloma.
[3] abbreviates: hottest lesion in the 5th rib left, patient with multiple myeloma.
Where [4] appears, read: lymphoma lesion, patient with T-cell lymphoma and NSCLC.
Where [5] appears, read: nodal lesions, patient with chronic lymphocytic leukemia and suspected transformation into aggressive B-cell lymphoma.

Turning to `O=C[C@H]([18F])[C@@H](O)[C@H](O)[C@H](O)CO` [[^18F]FDG, 2-[^18F]Fluoro-2-desoxyglucose], the SUVmax by setting is: under setting [1], 38.57; under setting [2], 6.24; under setting [3], 8.06; under setting [4], 50.91; under setting [5], 5.94. Moreover, the SUVmean under setting [1] is recorded as 26.36; the SUVmean under setting [2] came to 3.77; the SUVmean under setting [3] is given as 5.23; the SUVmean under setting [4] came out at 29.82; the SUVmean under setting [5] was determined as 3.66.
